Measured values reported in ChEMBL document CHEMBL4513216, “Probing the Open Global Health Chemical Diversity Library for Multistage-Active Starting Points for Next-Generation Antimalarials” (ACS Infect Dis, 2020).

Assay: Toxicity liver stage against HepG2, at 10uM
Format: cell-based
Design: test concentration 10 uM, cell line HepG2-A16-CD81EGFP
Details: human, HepG2-A16-CD81EGFP cells; read-out: INHIBITION
Outline: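 Uninfected HepG2-A16-CD81EGFP cells, 3 × 10^3 per well, 1536-well, plated on prespotted compound at 10 μM final, parasite-free screening media added to match infected plates; puromycin 10 μM positive, DMSO 0.5% negative; run in parallel with 48 h PbLuc assay at 37 °C, 5% CO2; viability by CellTiter-Glo luminescence, normalized to controls.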

Structure (SMILES)	cytotoxicity at 10 µM
CN(Cc1nnc(C2CC2)n1C)C1CCN(Cc2ccccc2)C1 (stereo not given)	-4.45%
CC(=O)N[C@H]1CCN2C(=O)[C@@H](Cc3c[nH]c4ccccc34)NC(=O)[C@H]12	-0.639%
CC(C)c1nc(C2CCCN(C(=O)CCn3ccccc3=O)C2)no1 (stereo not given)	-18.4%
C=C(C)COCCNC(=O)Nc1cccc(Cn2nc(C)nc2C)c1	7.64%
CCN1CCCCC1C(=O)N1CCc2onc(-c3ccc(Cl)cc3)c2C1 (stereo not given)	-60.1%
CCOc1ccc(N(CC(=O)c2ccccc2)C2=NCCCCC2)cc1	-2.02%
Cc1ccc(CNCc2cccc(NC(=O)CCN3CCOCC3)c2)s1	-1.91%
COC[C@@H]1CCC[C@]12CN(CCc1ccccc1)CCO2	0.312%
Cc1csc(C(=O)NCCn2nc(-n3cncn3)ccc2=O)c1	2.06%
c1cc(OCc2ccc3c(c2)OCO3)ccc1CNC1CC1	4.7%
O=C(NC1CC1)c1nnn(-c2cccc(C(F)(F)F)c2)c1C1CC1	4.01%
CN(CCO)C[C@@H]1CN(Cc2ccccc2-c2ccccc2)C[C@@H]1CO	-14%
O=C(NCC1(COc2cnccn2)C[C@@H](O)[C@@H](O)C1)C1CCOCC1 (stereo not given in full)	-2.48%
Cc1noc(C)c1CS(=O)(=O)Cc1nc(C2CC2)no1	3.37%
CCC(C)(C)NC(=O)CN1C=Nc2ccccc2S1(=O)=O	-4.47%
CC(C)(C)OC(=O)NCCC(=O)N(CCC#N)Cc1ccco1	3.12%
Cc1cccc(-c2nccnc2C2CCN(C)CC2)c1C	2.14%
CC(=O)Nc1ccc(CNC(=O)CNCc2snnc2C)cc1	8.43%
O=C(c1ccco1)N1CCCC2(CN(Cc3ccc(F)cc3)CCO2)C1 (stereo not given)	0.0288%
O=C1[C@@H]2CC[C@@H](CN(c3ncnc4ccsc34)C2)N1CC1CC1	15.2%
COc1ccccc1NC(=O)NCCCn1nc2ccccn2c1=O	-18%
CC(=O)N1CC2(CCN(c3ccc4ccccc4n3)CC2)CC1C(=O)O (stereo not given)	5.33%

Structure (SMILES)	cytotoxicity at 10 µM
CCc1nc2ccccc2c(=O)n1CC1(O)CCN(CC(=O)OC)CC1	-4.99%
CCOc1ccccc1CNC(=O)N1CCC(Cc2cnn(C)c2)C1 (stereo not given)	-7.3%
O=C(Nc1ncn(Cc2cccc(Br)c2)n1)C1CCC1	11.4%
CCN(CC)S(=O)(=O)c1ccc(C(F)(F)F)cc1C#N	-13.4%
CC(C)n1ccnc1C1CCN(C(=O)c2cc[nH]n2)CC1	-3.28%
CCOc1ccc(CNCc2cccnc2N(C)C)cc1	-6.5%
O=C(NC1(c2nc(C3CC3)no2)CCCCC1)c1ccncc1	-7.12%
Cc1ccc2ncn(CC(O)CN3CCC(C)CC3)c(=O)c2c1 (stereo not given)	-0.539%
CCc1nnc2n1CCN(C(=O)c1ccc3nc(C)c(C)nc3c1)C2	-10.9%
Cc1ccc(C(=O)NC(C)Cn2cccn2)c(=O)[nH]1 (stereo not given)	-2.16%
Cc1nc(O)c2nnn(C[C@H]3CCCN3C(=O)C(C)(C)C)c2n1	3.25%
O=C(CC1CCCO1)Nc1ccn(Cc2cccc3cccnc23)n1 (stereo not given)	2.17%
COc1cccc(CC2CCCN2Cc2nccn2C)c1 (stereo not given)	-6.16%
CS(=O)(=O)N1CCc2[nH]cnc2C12CCN(C(=O)c1ccc[nH]1)CC2	-1.42%
O=C(CS(=O)(=O)C1CCCC1)NC(c1ccc(F)cc1)C1CC1 (stereo not given)	-159%
Cc1nc(CN2CCN(CC(=O)Nc3c(C)cccc3C)CC2)no1	-3.1%
CCNS(=O)(=O)c1cnccc1N1CCN(CCO)CC1	3.6%
COc1ccc(OC)c(CNCc2ccnc(N3CCOCC3)c2)c1	1.27%
COc1c(CNCc2ccc(CN(C)C)cc2)c(C(C)C)nn1C	-11.2%
Cc1ccc(N2C[C@@H](CN3CCOCC3)[C@@H](CO)C2)nn1	7.13%
CCC(=O)NCCc1cc2nc(-c3ccncc3)ccn2n1	1.65%
CNc1cnc(CC2COCCN(CCOc3ccccc3)C2)cn1 (stereo not given)	-0.257%

Structure (SMILES)	cytotoxicity at 10 µM
CC(=O)N1CCC(NC(=O)CN2CCCc3c(F)ccc(C)c32)CC1	-7.68%
COc1cccc(C(=O)Nc2cc(CC(C)C)nn2C)c1	-9.42%
O=C1COC2(CCN(Cc3ccc(F)cc3)CC2)CN1	-25.7%
Cc1cc(C)nc(Nc2ccc(C3CCCCN3)cn2)n1 (stereo not given)	11.7%
COCCN1C2(CCN(Cc3nccs3)C2)c2ccccc2S1(=O)=O (stereo not given)	-65.7%
CCCNC(=O)CNC(=O)CCc1ccccc1Br	12.3%
O=C(NCc1ccncc1)c1nc2c(o1)CN(C(=O)c1cccnc1)C2	1.21%
CN(C)C(=O)c1cn[nH]c1C1(C)CCN(c2ncccn2)CC1	5.88%
CC(c1nc(-c2ccccc2)no1)N1CC(n2cccn2)C1 (stereo not given)	1.62%
Cc1ccc(OCCC(=O)NCCCN2CCCC2=O)c(C)c1	-1.08%
Cc1cc(C2CCC2)nc(N2CCC3(CCCN(C)C3=O)C2)n1 (stereo not given)	-6.62%
CCO[C@@H]1CC[C@H]2[C@H]1OCCN2S(=O)(=O)C1CC1	5.64%
COc1nc2c(cc1C(=O)NCc1nc(CSC)no1)CCC2	-11.7%
COc1ccc(C2CCCN2Cc2cnn(C)c2)cc1 (stereo not given)	7.53%
Cc1ccc(S(=O)(=O)N2CCC(Oc3ccccn3)CC2)c(C)c1	26.3%
COc1ccc(CN2CCn3cc(Cn4cccn4)nc3C2)cc1	13.4%
C[C@H]1C[C@@H]2CCN(C(=O)c3ccncc3)C[C@H]2O1	-1.02%
CC(C)(C)CC(=O)N1C[C@@H]2C[C@@H]1CN2	6.59%
CN1CCc2onc(CNc3ncccn3)c2C1	1.58%
CC(COc1ccccc1)NCc1cn2ccccc2n1 (stereo not given)	16.6%
O=C(CC1CC1)N[C@@H]1CN(C(=O)c2ccoc2)C[C@@H]2CCCO[C@@H]21	-104%
CC(C)(Cn1cnc(-c2ccccc2)c1-c1ccco1)N1CCOCC1	-38.8%

Structure (SMILES)	cytotoxicity at 10 µM
O=C(C[C@@H]1COC[C@H]2CN(Cc3cccnc3)C[C@@H]12)N1CCOCC1	-3.35%
O=C(C1CCCC1)N1CCN(Cc2ccncc2)[C@@H]2CS(=O)(=O)C[C@@H]21	-1.79%
COc1ccc(-c2ccc(C(=O)NS(C)(=O)=O)c(F)c2)c(F)c1	0.512%
CC(C)(C)CN[C@@H]1CO[C@H](CNC(=O)C2CCCC2)[C@H]1O	-9.03%
CS(=O)(=O)NCCCNC(=O)NCc1ccccc1	-3.54%
CN(C)C(=O)C1CCC2(CCN(C(=O)Nc3ccccc3)CC2)O1 (stereo not given)	-106%
O=C1OCCC1N1CCN(c2ccc(O)cc2)CC1 (stereo not given)	-1.29%
CCC(=O)N1CCCC1c1nccnc1Nc1nc(C)cc(C)n1 (stereo not given)	3.99%
CS(=O)(=O)CCNC(=O)c1ccc(-c2ccco2)[nH]c1=O	-22.8%
CCCc1cnc(C)nc1N1CCC(Cc2ccc(CO)cc2)C1 (stereo not given)	-2.36%
CCN1CCNC(=O)C12CCN(C(=O)Cc1ccsc1)CC2	-3.31%
Cc1noc(C)c1C(=O)N1CCCC1(C)C(=O)NC1CCCC1 (stereo not given)	-1.33%
CN1CCN(c2ccccc2NC(=O)c2ccco2)CC1	-5.92%
CC(CN(C)C(=O)c1cn(C)nc1-c1ccc(F)cc1F)C(=O)O (stereo not given)	0.184%
Cc1cc(C(=O)NCCc2nc3c(s2)CCCC3)n(C)n1	20.5%
Cn1cc(NC(=O)c2ccccn2)cc(Br)c1=O	-12.8%
CC(=O)N(Cc1ncc(C)o1)C1CCN(Cc2ccon2)C1 (stereo not given)	-9.03%
CN(Cc1ccco1)[C@@H]1CN(Cc2cccnc2)C[C@@H]2CCCO[C@@H]21	8.49%
CNC(=O)c1cc2c(nc1N(C)C)CCN(c1ncc(F)cn1)CC2	-131%
Cc1nn(C)c2ncc(NC(=O)N3CCNC(=O)C3)cc12	-5.81%
COc1ccc(CN(C)Cn2cc(C)n(-c3cc(C)on3)c2=O)cc1	3.36%
Cc1n[nH]c2c1C(c1ccc(O)c(Cl)c1)SCC(=O)N2 (stereo not given)	10.4%

Structure (SMILES)	cytotoxicity at 10 µM
COc1cc(CNC2CCCc3c2cnn3C)cc(OC)c1 (stereo not given)	-6.85%
Cc1ccc(CN2CCC3(CCN(S(=O)(=O)c4ccccc4)C3)C2)o1 (stereo not given)	-0.00736%
CCOc1ccc(CC(=O)N2C[C@H](C3CC3)[C@@H](N)C2)cc1	-7.76%
O=C(NCCc1ccccc1)C1CCCN(c2ccc3nncn3n2)C1 (stereo not given)	25.9%
O=C(NCc1cc2n(n1)CCCNC2)c1cn2cc(Cl)ccc2n1	-10.1%
CC(=O)N1CCCN(C(=O)NCCCNS(C)(=O)=O)CC1	-10.3%
Cc1nn(C)c(C)c1CC(=O)NCc1ccnc(OC2CCCC2)c1	-0.883%
CC(C)OCCCNC(=O)N(C)C(C)c1ccc(-n2cncn2)cc1 (stereo not given)	4.08%
CCC(=O)N1CCc2nc(N3CCOCC3)nc(N(C)C)c2CC1	28.9%
Cc1ncsc1CCNC(=O)Cn1nc(C)n(Cc2ccccc2)c1=O	7.48%
Cc1cnn(C2CCCN(C(=O)CN(C)c3cnccn3)C2)c1 (stereo not given)	-8.73%
CN(CCC#N)C(=O)Cn1cnc2c(Br)cccc2c1=O	-1.6%
COc1ccc(C[C@H]2CNCC[C@H]2OC)cc1	1.76%
CN1CCN(C(=O)Cc2ccsc2)Cc2cccnc21	-1.16%
CCC1(O)CCCN(c2nc(C(C)(C)C)nc3c2cnn3C)C1 (stereo not given)	-52.9%
CCN(CC)C(CNS(=O)(=O)c1ccc(C(=O)NC)cc1)c1ccco1 (stereo not given)	4.62%
OC(c1ccccc1)C1CCN(Cc2csc(-c3ncccn3)n2)CC1 (stereo not given)	-3.87%
CS(=O)(=O)N1CCN(C(=O)C2CSCCC(=O)N2)CC1 (stereo not given)	0.565%
CCCN1CCN(C(=O)c2cccnc2-n2cncn2)CC1	5.28%
CCn1cc(CN2CCN(CC(O)c3cc(C)ccc3C)CC2)c(C)n1 (stereo not given)	3.41%
N#Cc1ccc(OC[C@]23COC[C@H]2CN(Cc2nccs2)C3)nc1	2.37%
CN(C)C(=O)[C@H]1C[C@H]2CN(CCc3ccccc3)C[C@@H]1O2	-94.2%
